Results taken from ChEMBL document CHEMBL4130485, “Inhibitors of Yellow Fever Virus replication based on 1,3,5-triphenyl-4,5-dihydropyrazole scaffold: Design, synthesis and antiviral evaluation” (Eur J Med Chem, 2017).
Active and inactive are the calls of the source. No cut-off for these calls is given here.

Key:
[1] = system: Human immunodeficiency virus 1; assay: Antiviral activity against HIV1 3B infected in human MT4 cells assessed as protection against virus-induced cytopathic effect after 4 days by MTT assay; assay type: functional, organism-based; details: Human immunodeficiency virus 1, 3B, MT4, 96 h
In short: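 MT-4 cells (1×10^4/well) in RPMI with serial compound dilutions, infected with 100 CCID50 HIV-1 (m.o.i. 0.01). Viability read by MTT after 4 days at 37 °C. EC50 for 50% protection from cytopathicity obtained by linear regression versus untreated controls; mean of three determinations.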

Vaccinia virus = assay: Antiviral activity against Vaccinia virus Lister ATCC VR 1549 infected in African green monkey Vero 76 cells assessed as protection against virus-induced cytopathic effect after 3 days by crystal violet staining-based plaque reduction assay; assay type: functional, organism-based; details: Orthopoxvirus vaccinia, ATCC VR 1549, Vero 76, 72 h
[2] = system: Mammalian orthoreovirus 1; assay: Antiviral activity against Reovirus 1 infected in golden hamster BHK21 cells assessed as protection against virus-induced cytopathic effect after 3 to 4 days by MTT assay; assay type: functional, organism-based; details: Mammalian orthoreovirus 1, BHK-21
In short: (§1)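 BHK-21 cells (MDBK for BVDV) seeded at 5×10^4 (BHK) or 3×10^4 (MDBK) cells/well and grown overnight to confluence. Infected at m.o.i. 0.01 in maintenance MEM-Earle with 0.5% inactivated FBS. Serial compound dilutions added 2 h later (final 100, 20, 4, 0.8 µM; DMSO ≤0.1%). Viability read by MTT after 3–4 days at 37 °C. EC50 obtained by linear regression against untreated controls; mean of three determinations.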

[3] = Antiviral activity against Human enterovirus B Faulkner ATCC VR 185 infected in African green monkey Vero 76 cells assessed as protection against virus-induced cytopathic effect after 3 days by crystal violet staining-based plaque reduction assay; assay type: functional, cell-based; details: Faulkner ATCC VR 185, Vero 76, 72 h
dengue virus type 2 = assay: Antiviral activity against Dengue virus type 2 clinical isolate infected in golden hamster BHK21 cells assessed as protection against virus-induced cytopathic effect after 3 to 4 days by MTT assay; assay type: functional, organism-based; details: BHK-21; in short: as §1
Human orthopneumovirus = assay: Antiviral activity against Human respiratory syncytial virus A2 ATCC VR 1540 infected in African green monkey Vero 76 cells assessed as protection against virus-induced cytopathic effect after 5 days by crystal violet staining-based plaque reduction assay; assay type: functional, organism-based; details: ATCC VR 1540, Vero 76, 120 h
[4] = Cytotoxicity against African green monkey Vero 76 cells assessed as decrease in cell viability after 48 to 96 hrs by MTT assay; assay type: cell-based; details: chlorocebus sabaeus
In short: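 Vero 76 cells seeded at 5×10^5 cells/mL in D-MEM with 10% FBS and incubated with serial compound dilutions at 37 °C, 5% CO2. Viability read by MTT after 48–96 h. CC50 by linear regression versus untreated controls.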

Enterovirus C = assay: Antiviral activity against Enterovirus C Sabin […] infected in African green monkey Vero 76 cells assessed as protection against virus-induced cytopathic effect after 2 days by crystal violet staining-based plaque reduction assay; assay type: functional, organism-based; details: Vero 76, 48 h
Yellow fever virus [5] = details: Yellow fever virus 17D; vaccine (Stamaril Pasteur J07B01); at 20 µM
[6] = system: Vesicular stomatitis Indiana virus; assay: Antiviral activity against Vesicular stomatitis virus Indiana ATCC VR 158 infected in African green monkey Vero 76 cells assessed as protection against virus-induced cytopathic effect after 2 days by crystal violet staining-based plaque reduction assay; assay type: functional, organism-based; details: ATCC VR 158, Vero 76, 48 h
Yellow fever virus [7] = assay: Potency index, ratio of azauridine EC50 to compound EC50 for Yellow fever virus 17D vaccine (Stamaril Pasteur J07B01); assay type: functional
[8] = Cytotoxicity against human MT4 cells assessed as decrease in cell viability after 96 hrs by MTT assay; assay type: cell-based
In short: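 Exponentially growing MT-4 cells seeded at 1×10^5 cells/mL in RPMI-1640 with 10% FBS and incubated with serial compound dilutions at 37 °C, 5% CO2. Viability read by MTT after 96 h. CC50 by linear regression versus untreated controls.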

[9] = Cytotoxicity against golden hamster BHK21 cells assessed as decrease in cell viability after 72 hrs by MTT assay; assay type: cell-based, Mesocricetus auratus, BHK-21
In short: (§2)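 Uninfected MDBK (6×10^5 cells/mL, 10% horse serum) or BHK (1×10^6 cells/mL, 10% FBS) cells in MEM-Earle with serial compound dilutions at 37 °C, 5% CO2, run in parallel with the antiviral assays. Viability read by MTT after 72 h. CC50 by linear regression; mean of three determinations.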

[10] = Cytotoxicity against bovine MDBK cells assessed as decrease in cell viability after 72 hrs by MTT assay; assay type: cell-based, Bos taurus; details: cattle; in short: as §2
Yellow fever virus [11] = assay: (§3) Antiviral activity against Yellow fever virus 17D vaccine (Stamaril Pasteur J07B01) infected in golden hamster BHK21 cells assessed as protection against virus-induced cytopathic effect after 3 to 4 days by MTT assay; assay type: functional, organism-based; details: BHK-21; in short: as §1
West Nile virus = assay: Antiviral activity against West Nile virus clinical isolate infected in golden hamster BHK21 cells assessed as protection against virus-induced cytopathic effect after 3 to 4 days by MTT assay; assay type: functional, organism-based; details: BHK-21; in short: as §1
Yellow fever virus [12] = assay: as §3, with “effect at 20 uM pretreated for 2 hrs followed by viral infection and measured” for “effect”, “24” for “3”, “36 hrs post infection” for “4 days”; assay type: functional, organism-based
In short: (§4)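 Confluent BHK-21 monolayers inoculated at room temperature with YFV 17-D at 1 PFU/cell, adsorbed 60 min and washed. Compound at 20 µM (test) or 90 µM (6-azauridine reference) added 2 h before infection, during the 2 h infection, or in 2-h windows from 0 to 10 h p.i. Wells washed, refed until 10 h, CPE scored at 24–36 h p.i. Cells frozen and titred by plaque assay.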

[13] = Selectivity index, ratio of CC50 for bovine MDBK cells to EC50 for Bovine viral diarrhea virus NADL ATCC VR 534; assay type: toxicity; details: cattle, read-out: Ratio CC50/EC50
In short: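 Selectivity index calculated as MDBK CC50 divided by BVDV EC50, both by MTT.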

Human alphaherpesvirus 1 = assay: Antiviral activity against Human herpesvirus 1 KOS ATCC VR 1493 infected in African green monkey Vero 76 cells assessed as protection against virus-induced cytopathic effect after 3 days by crystal violet staining-based plaque reduction assay; assay type: functional, organism-based; details: Human alphaherpesvirus 1, KOS, Vero 76, 72 h
[14] = Selectivity index, ratio of CC50 for golden hamster BHK21 cells to EC50 for Yellow fever virus 17D; assay type: toxicity; details: read-out: Ratio CC50/EC50
In short: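 Selectivity index calculated as BHK-21 CC50 divided by YFV EC50, both from MTT assays.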

[15] = system: Bovine viral diarrhea virus 1; assay: Antiviral activity against Bovine viral diarrhea virus NADL ATCC VR 534 infected in bovine MDBK cells assessed as protection against virus-induced cytopathic effect after 3 to 4 days by MTT assay; assay type: functional, organism-based, Bovine viral diarrhea virus 1-NADL; details: Bovine viral diarrhea virus isolates and strains, ATCC VR 534, MDBK; in short: as §1
Yellow fever virus [16] = assay: as §3, with “effect at 90 uM pretreated for 2 hrs followed by viral infection and measured” for “effect”, “24” for “3”, “36 hrs post infection” for “4 days”; assay type: functional, organism-based; in short: as §4

Compound | EC50 [1] [µM] | EC50 (Vaccinia virus) [µM] | EC50 [2] [µM] | EC50 [3] [µM] | EC50 (dengue virus type 2) [µM] | EC50 (Human orthopneumovirus) [µM] | CC50 [4] [µM] | EC50 (Enterovirus C) [µM] | inhibition (Yellow fever virus [5]) | EC50 [6] [µM] | Ratio EC50 (Yellow fever virus [7]) | CC50 at 96 h [8] [µM] | CC50 at 72 h [9] [µM] | CC50 at 72 h [10] [µM] | EC50 (Yellow fever virus [11]) [µM] | EC50 (West Nile virus) [µM] | inhibition (Yellow fever virus [12]) | EC50 (Human alphaherpesvirus 1) [µM] | selectivity ratio [14] | EC50 [15] [µM] | further results
NS(=O)(=O)c1ccc(N2N=C(c3ccc(OCc4ccccc4)cc3)CC2c2ccccc2F)cc1 (stereo not drawn) | > 39 | > 100 | > 92 | > 100 | > 90 | > 100 | > 100 | > 100 | Active | > 100 | 10 | 39 | 90 to 92 | > 100 | 1.8 | > 90 | Active | > 100 | 50 | 52 | selectivity ratio [13]: > 1.9
O=c1cnn([C@@H]2O[C@H](CO)[C@@H](O)[C@H]2O)c(=O)[nH]1 [6-AZAURIDINE] |  |  | 18 |  |  | 40 | 16 |  |  |  |  |  | > 100 |  | 20 |  |  |  | > 5 |  | Activity (Yellow fever virus [16]): Active
NS(=O)(=O)c1ccc(N2N=C(c3ccc(OCc4ccccc4)cc3)CC2c2ccccc2)cc1 (stereo not drawn) | > 100 | > 100 | > 84 | > 100 | > 80 | > 100 | > 100 | > 100 | Active | > 100 | 10 | > 100 | 80 to 84 | 72 | 2.2 | > 80 | Active | > 100 | 36.4 | > 72 | 
